SENP8 block-1: SENP8 protease inhibitors, primary screen, biochemical, luminescence | 330,000 tested, 1.2% active | purified SENP8, Z-RLRGG-aminoluciferin cleavage | AID 2540, 2010 | Sentrin-specific protease 8 (Homo sapiens), Q96LD8 | inhibition, % at 10 µM; in the data active means inhibition above about 50%
Target sequence (Q96LD8 whole entry, looked up): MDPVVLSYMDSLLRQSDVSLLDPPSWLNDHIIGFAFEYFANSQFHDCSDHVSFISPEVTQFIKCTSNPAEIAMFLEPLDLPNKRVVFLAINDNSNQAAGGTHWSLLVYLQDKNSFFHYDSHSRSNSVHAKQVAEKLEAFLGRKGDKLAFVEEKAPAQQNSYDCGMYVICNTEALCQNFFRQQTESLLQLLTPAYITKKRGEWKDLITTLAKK
Apaf-1 inh: inhibitors of human Apaf-1 apoptosome, primary screen, biochemical, DEVD-Rh110 fluorescence, uHTS; 330,000 tested, 0.71% active; AID 489030, 2010; reconstituted apoptosome caspase-3 activity; Apoptotic protease-activating factor 1 (Homo sapiens), O14727; inhibition, % at 20 µM; active means inhibition of at least 40% at 20 µM
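Medium: Hepes buffer, pH 7.5 / System: biochemical Apaf-1 apoptosome reconstitution / Measured by: Rh110 fluorescence, excitation 480 nm, emission 540 nm / Times: compound with Apaf-1, dATP, procaspase-3 30 min, then 50 min reaction, room temperature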
SENP1 inh: human SENP1 catalytic domain inhibitors, primary screen, biochemical, FRET, uHTS; recombinant SENP1 catalytic domain, CyPet-SUMO1-YPet FRET cleavage; inhibition, % at 10 µM; 360,000 tested, 0.21% active; AID 624204, 2012;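 active means inhibition at least 30% at 10 µM, raw YFP signal under a set limit, fluorescence ratio 0.5 to 1.5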
Target sequence (Q9P0U3 419-644 limits assumed): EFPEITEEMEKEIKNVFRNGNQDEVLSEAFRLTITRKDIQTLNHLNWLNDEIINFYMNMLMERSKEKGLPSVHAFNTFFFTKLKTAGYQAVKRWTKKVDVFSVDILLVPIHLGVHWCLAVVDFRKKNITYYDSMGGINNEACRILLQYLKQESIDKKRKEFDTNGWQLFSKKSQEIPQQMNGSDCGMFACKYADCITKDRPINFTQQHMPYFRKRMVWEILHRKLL
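material = recombinant human SENP1 catalytic domain, His6-tagged | quantity = 20 pM enzyme | reagent = 25 nM SUMO1 FRET substrate | compound dosing = 10 µM single point, 0.5% DMSO | timing = 50 min enzyme reaction, room temperature, light-protected | detection = FRET, CFP and YFP emission | control set = no-enzyme low, enzyme-DMSO high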
SENP6 block: SENP6 protease inhibitors, primary screen, biochemical, luminescence, uHTS; Sentrin-specific protease 6 (Homo sapiens), Q9GZR1; Recombinant SENP6 catalytic domain, aminoluciferin luminescence; inhibition, % at 10 µM; 330,000 tested, 1.8% active;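 active means inhibition above about 50% at the single tested dose, limit read from the data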
SENP8 block-2: human SENP8 protease inhibitors, primary screen, biochemical, fluorescence, Nedd8 protein substrate, uHTS; Sentrin-specific protease 8 (Homo sapiens), Q96LD8; recombinant SENP8; inhibition, % at 20 µM; 360,000 tested, 0.64% active; in the data active means inhibition mostly above about 40%, no sharp cut-off; inactive means mostly below about 27%
SENP7 block: SENP7 protease inhibitors, primary screen, biochemical, luminescence, uHTS; 330,000 tested, 1.5% active; Sentrin-specific protease 7 (Homo sapiens), Q9BQF6; recombinant SENP7, Z-RLRGG-aminoluciferin luminescence, 40 min; inhibition, % at 5 µM;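 active means inhibition above about 50% at the single test dose, limit read from the data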
SENP8 conf: SENP8 protease inhibitors, retest, confirmation, biochemical, luminescence, single concentration | inhibition, % at 12.5 µM | shares compounds with SENP7 block | 6,200 tested, 40% active | Recombinant SENP8, Z-RLRGG-aminoluciferin luminescence, 60 min | AID 488912, 2010;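 active means mean inhibition across replicates above about 50%, limit read from the data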
SENP6 conf: SENP6 protease inhibitors, confirmation, biochemical, luminescence, single concentration; shares compounds with SENP7 block; recombinant SENP6, Z-RLRGG-aminoluciferin luminescence; inhibition, % at 12.5 µM; 6,200 tested, 58% active
SENP7 conf: SENP7 protease inhibitors, retest, confirmation, biochemical, luminescence, single concentration. shares compounds with SENP7 block. recombinant SENP7, Z-RLRGG-aminoluciferin luminescence, 40 min. inhibition, % at 12.5 µM. 6,200 tested, 69% active
Casp3 SENP sel: caspase-3 protease inhibitors, confirmation, selectivity assay for SENP inhibitor project, biochemical, single concentration | purified caspase-3, Z-DEVD-aminoluciferin luminescence, 60 min | 6,200 tested, 60% active | shares compounds with SENP7 block | AID 488918, 2010 | inhibition, % at 12.5 µM;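 active means mean inhibition above about 50%, limit read from the data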
Target sequence (P42574 28-227 limits assumed): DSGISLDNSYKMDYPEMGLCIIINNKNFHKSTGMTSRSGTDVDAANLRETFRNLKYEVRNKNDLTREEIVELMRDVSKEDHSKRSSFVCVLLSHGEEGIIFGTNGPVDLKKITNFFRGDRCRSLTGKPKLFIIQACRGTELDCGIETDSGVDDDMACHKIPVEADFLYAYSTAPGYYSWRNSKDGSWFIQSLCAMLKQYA
Luc interf: counter-screen for SENP inhibitors: luminescence interference; shares compounds with SENP7 block; Pre-incubated SENP8/Z-RLRGG-aminoluciferin, luciferase luminescence interference; inhibition, % at 12.5 µM; 6,200 tested, 39% active; AID 488919;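 active means mean inhibition above about 50% when retested at one dose, limit read from the data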
Of the large screens only hits and unclear results are named; the others gave an inactive call (follow-up assays come after a bar, where shown). Most compounds without a hit are left out; they make up all but 2.9% or so of the library.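 How the source made its calls, unless noted: active means mean inhibition above about 50% in the one-dose retest (limit read from the data); inactive means the rest.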

CCOc1ccc(C(=O)COC(=O)c2cc(=O)[nH]c3ccccc23)cc1	SENP7 block 53 | SENP8 conf inactive | SENP6 conf inactive | SENP7 conf inactive | Casp3 SENP sel inactive | Luc interf inactive
O=C(CSc1ccccn1)N/N=C/c1ccccc1[N+](=O)[O-]	none
CC1(C(=O)NS(=O)(=O)c2ccc(F)cc2F)CCN1C(=O)c1ccc(C2CCCCC2)cc1 (stereo unspecified)	none (no result: SENP8 block-1, Apaf-1 inh, SENP6 block, SENP7 block)
CCC(CC)C(C(=O)NCc1ccccc1)N1CCN(c2cccc(C)c2C)CC1 (stereo unspecified)	none (no result: SENP8 block-1, Apaf-1 inh, SENP6 block, SENP7 block)
CC(C)S(=O)(=O)c1csc(C(=O)Nc2ccc(F)cc2)c1N	SENP8 block-1 92, SENP6 block 98, SENP7 block 98 | SENP8 conf 96 | SENP6 conf 97 | SENP7 conf 102 | Casp3 SENP sel 97 | Luc interf 87
CN(CC(=O)Nc1cc(C(F)(F)F)ccc1-n1cncn1)Cc1ccccc1N1CCOCC1	none (no result: SENP8 block-1, Apaf-1 inh, SENP6 block, SENP7 block)
Cc1cc(NC(=O)c2ccccc2)sc1C	SENP8 block-1 89.8, SENP6 block 94.2, SENP7 block 94.0 | SENP8 conf inactive | SENP6 conf 96.3 | SENP7 conf 102.7 | Casp3 SENP sel 96.3 | Luc interf 95.2
Nc1cccnc1Sc1cccc(Cl)c1	Apaf-1 inh 76, SENP6 block 61 | SENP8 conf inactive | SENP6 conf inactive | SENP7 conf inactive | Casp3 SENP sel inactive | Luc interf inactive
COc1ccc2nc(NC(=O)c3cccc(OCc4c(C)noc4C)c3)sc2c1	SENP6 block 60 | SENP8 conf inactive | SENP6 conf inactive | SENP7 conf 71 | Casp3 SENP sel inactive | Luc interf inactive
O=Cc1ccccc1OCc1ccc2c(c1)OCO2	SENP8 block-1 91, SENP6 block 97, SENP7 block 92 | SENP8 conf 96 | SENP6 conf 97 | SENP7 conf 101 | Casp3 SENP sel 95 | Luc interf 90
Cc1oc2ccc(OCc3ccc(Br)cc3)cc2c1C(=O)O	SENP6 block 68 | SENP8 conf inactive | SENP6 conf 80 | SENP7 conf 63 | Casp3 SENP sel 56 | Luc interf inactive
Nc1cccc2cc(-c3ccccc3)oc12	SENP6 block 54.9 | SENP8 conf inactive | SENP6 conf inactive | SENP7 conf 72.2 | Casp3 SENP sel inactive | Luc interf 52.6
CN1N=C2c3ccccc3CCC2C1c1ccc(F)cc1 (stereo unspecified)	none
CC(C)(C)NC(=O)C1(C)CCC(=O)N1CC(F)(F)F (stereo unspecified)	none (no result: SENP8 block-1, Apaf-1 inh, SENP6 block, SENP7 block)
Cc1cccc(C(=O)OCC(=O)NCc2ccc(Cl)cc2)c1	none (no result: SENP8 block-1, Apaf-1 inh, SENP6 block, SENP7 block)
Cc1cc2nc(C(C)(C)C)c(Cc3ccccc3C(F)(F)F)n2c(C)c1Br	none (no result: SENP8 block-1, Apaf-1 inh, SENP6 block, SENP7 block)
O=C(Nc1ccc(Br)cc1)c1ccc2c(c1)OCO2	SENP7 block 52 | SENP8 conf inactive | SENP6 conf inactive | SENP7 conf 70 | Casp3 SENP sel inactive | Luc interf inactive
O=C(NC(=O)c1ccccc1O)c1ccc(C(F)(F)F)cc1	SENP8 block-1 71, SENP6 block 76, SENP7 block 78 | SENP8 conf 76 | SENP6 conf 75 | SENP7 conf 84 | Casp3 SENP sel 84 | Luc interf inactive
CC(CN1CCN(CCOCCO)CC1)CN1c2ccccc2Sc2ccc(Cl)cc21 (stereo unspecified)	none (no result: SENP8 block-1, Apaf-1 inh, SENP6 block, SENP7 block)
CC(C)CCN(C(=O)CCCSc1nc2ccccc2[nH]1)c1c(N)n(Cc2ccccc2)c(=O)[nH]c1=O	none
CC1(C(=O)NS(=O)(=O)c2cccc(Cl)c2)CCN1C(=O)C/C=C/c1ccccc1 (stereo unspecified)	none (no result: SENP8 block-1, Apaf-1 inh, SENP6 block, SENP7 block)
Cc1cc(C(=O)NC(=S)Nc2cccc(NC(=O)C(C)C)c2)ccc1[N+](=O)[O-]	SENP8 block-1 56.0, SENP6 block 71.1, SENP7 block 77.2 | SENP8 conf inactive | SENP6 conf 60.8 | SENP7 conf 95.4 | Casp3 SENP sel 77.5 | Luc interf 51.3
Cc1ccccc1NCc1nc2ccccc2n1C	SENP8 block-1 78.3, SENP6 block 84.9, SENP7 block 86.3 | SENP8 conf 82.9 | SENP6 conf 84.3 | SENP7 conf 97.9 | Casp3 SENP sel 93.3 | Luc interf 56.3
Cc1csc(NC(=O)c2cc3c(s2)CCCC3)n1	SENP8 block-1 89, SENP6 block 95, SENP7 block 93 | SENP8 conf 95 | SENP6 conf 96 | SENP7 conf 101 | Casp3 SENP sel 88 | Luc interf 86
C[C@@H](NS(=O)(=O)c1cc(Cl)ccc1F)[C@H](O)c1ccccc1	none (no result: SENP8 block-1, Apaf-1 inh, SENP6 block, SENP7 block)
Cc1ccc(CNC(=O)C2CCCN(c3ncnc4c3nc3n4CCCCC3)C2)cc1 (stereo unspecified)	none
CC(=O)Nc1ccc(C(=O)Nc2ccc3c(c2)OCO3)cc1	none
CC(C)C[C@@H](CN1CCC[C@H]1CN1C(=O)C(=O)NC[C@@H]1Cc1ccc(O)cc1)N1C[C@H](Cc2ccccc2)N(CC2CCCCCC2)C(=O)C1=O	none (no result: SENP8 block-1, Apaf-1 inh, SENP6 block, SENP7 block)
N#Cc1ccsc1NC(=O)COC(=O)c1ccc2ccccc2c1	SENP8 block-1 84.4, SENP6 block 90.7, SENP7 block 86.2 | SENP8 conf inactive | SENP6 conf 66.8 | SENP7 conf 99.6 | Casp3 SENP sel 79.9 | Luc interf inactive
O=C(Nc1ccc(Cl)c(Cl)c1)c1ccc2c(c1)OCO2	SENP8 block-1 77, SENP6 block 80, SENP7 block 72 | SENP8 conf inactive | SENP6 conf 77 | SENP7 conf 96 | Casp3 SENP sel 65 | Luc interf inactive
COc1cc(SC)ccc1C(=O)Nc1ccc(Cl)cn1	SENP8 block-1 87, SENP7 block 96 | SENP8 conf inactive | SENP6 conf inactive | SENP7 conf inactive | Casp3 SENP sel inactive | Luc interf inactive
Cc1ccc(-c2nc(-c3ccccn3)no2)cc1[N+](=O)[O-]	SENP8 block-1 84.7, SENP6 block 92.0, SENP7 block 88.5 | SENP8 conf 62.9 | SENP6 conf 82.9 | SENP7 conf 88.2 | Casp3 SENP sel 84.8 | Luc interf inactive

Compound activity: PubChem, Sanford-Burnham Center for Chemical Genomics
